esBAF inh: blocks esBAF chromatin remodeling in mouse ES cells. 350,000 tested, 2% active. reporter increase, % at 12.5 µM. Bmi1-luciferase knock-in reporter, 24 h; 100% = twice the neutral-well signal; in the data active = activation above about 40%;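 also: 0% = median of the plate's neutral control wells and 100% = double that signal; a rise in the Bmi1 reporter signal indicates esBAF inhibition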
Xi reactivation: reactivates the inactive X chromosome in mouse fibroblasts | XiGFP mouse fibroblasts, % GFP-positive cells imaging, 3 d; cells co-treated with 5-aza-dC sensitizer; scaled so ellipticine positive control = 100% | activation, % at 7.58 µM | 360,000 tested, 0.055% active;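 active = mean normalized replicate activation at least 10% and every replicate at or above 10%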;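 also: 0% = median of on-plate neutral control wells and 100% = ellipticine 6 µM median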
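Material: XiGFP fibroblasts, SV40-immortalized. Buffer or medium: DMEM plus 5-aza-dC sensitizer. Compound: single concentration per compound, delivered by pin transfer. Times: 3 days compound exposure. Controls: ellipticine 6 µM.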
Wnt bcat act: activates Wnt/beta-catenin signaling in a reporter cell assay. activator, plate reader. activation, % at 9.35 µM. 300,000 tested, 1.2% active. AID 743398; in the data active = activation above about 30%, passing the limit was not always enough;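 also: 0% = neutral control wells and 100% = positive control wells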
CASP6 VEID inh: blocks human caspase-6 cleavage activity. 350,000 tested, 0.53% active. AID 686996. P55212. purified caspase-6, Z-VEID-R110 cleavage fluorescence. inhibition, % at 12.5 µM;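 active = mean inhibition across replicates at least about 35%, with every replicate also reaching that limit, limit read from the data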;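 also: 0% = median of neutral control wells and 100% = no fluorescence left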
Target sequence (P55212 24-179 limits assumed): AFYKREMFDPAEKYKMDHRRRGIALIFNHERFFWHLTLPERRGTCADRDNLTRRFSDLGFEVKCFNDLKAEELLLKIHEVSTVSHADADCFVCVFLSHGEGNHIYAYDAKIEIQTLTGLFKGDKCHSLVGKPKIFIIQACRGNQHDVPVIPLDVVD
Target sequence (P55212 194-293 limits assumed): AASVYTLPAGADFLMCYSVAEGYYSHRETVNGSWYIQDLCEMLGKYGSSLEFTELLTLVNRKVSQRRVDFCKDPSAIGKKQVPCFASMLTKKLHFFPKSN
MITF act: activators of MITF-driven TRPM1 promoter activity in SK-MEL-5 cells; SK-MEL-5 TRPM1-promoter luciferase, 24 h; % of positive control, neutral wells = 0; activation, % at 12.5 µM; 300,000 tested, 0.75% active; AID 588334;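 active = mean activation of at least 80% with every replicate also reaching 80%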;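 also: 0% = neutral control wells and 100% = parthenolide positive control wells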
NSD2 inh: blocks human histone methyltransferase NSD2; inhibition, % at 12.5 µM; NSD2 peptide methylation, AlphaScreen, 120 min; 310,000 tested, 0.54% active; in the data active = inhibition above about 50%
Starred values were filed as active, the others as inactive; ? = inconclusive; · = no result given. Rows were chosen to be rich in hits. Some 3% of all compounds tested hit in one or more screens of this group.

SMILES	esBAF inh	Xi reactivation	Wnt bcat act	CASP6 VEID inh	MITF act	NSD2 inh
NC(=O)NC[C@@H]1CC[C@@H](Cc2ccc(-c3ccccc3)cc2)O1	69.0*	·	·	·	118.1*	·
Fc1ccccc1-c1nc2ccccc2[nH]1	·	-0.2	55.9*	-1.8	84.9*	-5.0
Cc1ccc(C(=O)Nc2cccnc2)cc1C	46.2*	0.3	1.1	-3.7	·	0.1
C[C@@H]1CCCCO[C@@H](CN(C)C(=O)Nc2ccc3c(c2)OCO3)[C@@H](C)CN([C@@H](C)CO)C(=O)c2cc(NC(=O)Nc3ccc4c(c3)OCO4)ccc2O1	·	0.3	·	2.3	·	·
O=C(c1ccccc1)c1cc2ccccc2o1	48.6*	·	11.5	·	108.4*	1.4
O=C(CCN1CCN(c2ccccc2)CC1)Nc1ccccc1F	5.3	·	·	·	·	12.6
O=C1/C(=C\c2ccncc2)CCc2ccccc21	-2.4	0.1	3.6	4.1	4.3	·
COc1ccc(C#Cc2ccc(C3=CC(=O)CC(C)(C)C3=O)cc2)cc1	39.9	-0.1	2.4	-0.7	·	·
CCOC(=O)c1cc(-c2nnc(-c3ccc(Cl)cc3)o2)c(C)nc1C	4.4	0.3	-2.3	0.8	7.8	·
COc1cc(NC(=O)c2cc(C(C)C)on2)c(OC)cc1Cl	1.9	·	·	·	·	0.4
C[C@@H]1CN([C@H](C)CO)C(=O)c2cc(C#Cc3ccccc3)cnc2O[C@@H]1CN(C)C(=O)CCN1CCCCC1	-0.7	-2.0	·	0.3	·	·
COC(=O)c1sccc1NC(=O)c1ccc(Cl)s1	-18.1	·	-1.3	1.1	-13.1	-0.4
COc1cccc(N=Nc2c(C)[nH]n(-c3ccccc3)c2=O)c1	35.0	-0.2	-0.5	-0.5	·	32.0
O=C(NCC1CCOCC1)c1ccc2nc(Cc3cccc(Cl)c3)oc2c1	45.9*	-0.1	0.0	1.5	35.9	·
CC(=O)N(C)C[C@@H]1Oc2c(NC(=O)NC(C)C)cccc2C(=O)N(C)C[C@@H]1C	·	0.3	·	·	·	·
O=c1oc2cc(OCc3ccc(F)cc3F)ccc2cc1-c1ccccn1	45.3*	·	·	·	71.9	-4.6
COc1ccc(-n2c(C)cc(/C=C/c3nc(O)c([N+](=O)[O-])c(=O)[nH]3)c2C)cc1	·	0.0	-0.9	62.1*	5.6	32.5
CCOc1ccc(-c2c(=O)n(OCc3ccccn3)c3ccccc3[n+]2[O-])cc1	18.8	·	12.1	·	24.9	2.7
O=c1cc(-c2ccc(O)cc2)oc2ccc(O)cc12	37.0	0.1	56.5*	0.9	77.8	0.3
O=C(NCC1CCCO1)c1cc(-c2ccccc2F)no1 (configuration not stated)	56.8*	0.0	26.1	-2.2	26.8	-4.6
O=C(NCCN1CCCCC1)[C@H]1[C@H](CO)[C@H]2Cn3c(cccc3=O)[C@@H]1N2C(=O)C1CCCCC1	-1.9	0.3	·	3.1	·	·
Cc1nn(Cc2c(F)c(F)c(F)c(F)c2F)c(C)c1NC(=O)c1ccc(COc2ccccc2Cl)cc1	8.6	·	·	·	-4.3	-19.0
CN1C(=O)c2cc(NC(=O)c3cccs3)ccc2OC[C@@H]2O[C@H](CC(=O)N3CCCCC3)CC[C@@H]21	-4.7	0.2	·	·	·	·
CCOc1cnc(-c2ccc(Cl)cc2)o1	·	·	·	·	63.5	0.2
C=CCNc1nc(C(=O)OCC(=O)c2ccccc2)cs1	54.9*	0.0	19.1	-1.8	69.4	-2.3
SMILES	esBAF inh	Xi reactivation	Wnt bcat act	CASP6 VEID inh	MITF act	NSD2 inh
O=C1/C(=C/c2ccco2)SC(=S)N1c1cccnc1	3.2	0.2	-0.7	83.3*	3.2	·
CC(C)NC(=O)Nc1ccc2c(c1)C(=O)N(C)[C@H]1CC[C@H](CC(=O)NC3CCCCC3)O[C@H]1CO2	1.0	0.3	·	·	·	·
O=c1c2ccccc2c(=O)n(-c2ccccc2)n1-c1ccccc1	-1.7	-0.1	36.8*	-2.1	-15.1	-0.4
C[C@@H]1CN([C@@H](C)CO)C(=O)c2cccc(NC(=O)c3nc4ccccc4s3)c2O[C@@H]1CN(C)Cc1ccc(Oc2ccccc2)cc1	7.6	0.4	·	-1.4	·	·
CSCc1ccc(C(=O)Nc2cccc(C)c2C)cc1	·	0.1	34.2*	·	111.9*	1.0
O=C(Nc1ccc(F)cc1)Nc1ccccc1F	74.4*	0.1	-5.0	1.7	54.9	-2.7
COc1cc(OC)c(C(=O)O/N=C(\N)c2ccccn2)cc1OC	11.1	0.0	2.4	-1.7	26.0	-0.1
CN(C)c1ccc(/C=N/NC(=O)c2ccccc2Cl)cc1	21.5	0.6	8.6	-1.2	17.7	12.9
N#C/C(=C\c1ccco1)C(=O)NCC1CCCO1 (configuration not stated)	·	0.5	0.7	7.9	-12.4	4.5
COc1ccc(C2CC(=O)c3cc(OC)ccc3O2)cc1 (configuration not stated)	52.2*	-0.1	-0.9	-1.3	45.4	-0.6
CCOc1ccc(NC(=O)Nc2cccc(C)n2)cc1	56.8*	0.1	2.6	·	72.9	-1.9
CN(C)C(=O)c1ccc(-c2ccc3c(c2)[C@H]2[C@H](CCN2C(=O)C2CCOCC2)[C@@H](CO)N3C)cc1	3.5	0.0	·	·	·	·
O=C(Nc1ccccc1)[C@H]1[C@H](CO)[C@H]2Cn3c(cccc3=O)[C@H]2N1CC1CCOCC1	·	0.6	·	·	·	·
Cc1csc(NC(=O)c2ccoc2C)n1	41.6*	·	·	·	·	2.0
COc1ccc(-c2nc(C#N)c(NCc3ccco3)o2)cc1	39.3	-0.1	13.9	0.6	29.9	-1.8
CCc1ccc(O)c(-c2cc(C(=O)Nc3cccnc3)[nH]n2)c1	55.8*	-0.1	?	1.5	108.6*	-0.1
COc1ccc(CCNC(=O)c2cccc([N+](=O)[O-])c2)cc1OC	·	0.2	-0.9	-1.9	3.7	5.4
Cc1ccc(C2=NN(C(=S)Nc3ccccc3)C(c3ccco3)C2)cc1 (configuration not stated)	79.8*	·	·	·	70.8	0.7
Cc1cccc(C(=O)Nc2nc3ccc(S(C)(=O)=O)cc3s2)c1	46.0*	0.2	-1.3	-2.0	·	5.4
CC(=O)N1CCOc2ccc(S(=O)(=O)NCc3ccc(F)cc3)cc21	-0.6	0.2	-1.1	40.1*	1.2	1.0
COc1ccc(C#Cc2ccc3c(c2)[C@]2(C(=O)N3)[C@H](c3ccc(OCCO)cc3)N3[C@H](c4ccccc4)[C@H](c4ccccc4)OC(=O)[C@H]3[C@@H]2C(=O)NC[C@H](O)c2ccccc2)cc1	·	·	·	-1.9	·	·
C[C@@H]1CN([C@H](C)CO)C(=O)c2cc(NC(=O)Cn3cnnn3)ccc2O[C@@H]1CN(C)C	0.4	-0.3	·	2.1	·	·
CCOC(=O)N1CCN(C2=C(NS(=O)(=O)c3ccc(C)cc3)C(=O)c3ccccc3C2=O)CC1	1.0	0.0	-0.4	·	-55.0	63.8*
Cc1ccc(CNc2nc3ccccc3n2C)o1	42.4*	0.2	9.5	0.7	·	0.4
COc1ccc(NC(=O)CSc2nc(C)cs2)c([N+](=O)[O-])c1	31.2	0.0	45.9*	3.4	20.7	0.2
C[C@@H]1CN([C@@H](C)CO)S(=O)(=O)c2ccc(C#CC3CC3)cc2O[C@@H]1CN(C)Cc1cncnc1	·	0.0	·	·	·	·

High-throughput results deposited in PubChem BioAssay by Broad Institute.
